Rows were chosen to be rich in hits. Some 0.86% of all compounds tested hit in one or more screens of this group.
Rtt109 Vps75: inhibitors of C. albicans Rtt109/Vps75 HAT, primary screen, biochemical, ThioGlo CoA-SH fluorescence, plate reader | purified Rtt109/Vps75, 4 h | inhibition, % at 34.9 µM | 330,000 compounds, 0.16% hits | AID 540336, 2011;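 active means inhibition of at least 50% in every replicate; inconclusive means best replicate reaches 50% inhibition but some replicates fall short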
ERAP1 inh: human ERAP1 aminopeptidase inhibitors, primary screen, biochemical, single point, plate reader. Endoplasmic reticulum aminopeptidase 1 (Homo sapiens), Q9NZ08. recombinant ERAP1, Leu-AMC fluorescence, 60 min. inhibition, % at 10.7 µM. 340,000 compounds, 0.15% hits. AID 652197, 2013;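 active means mean replicate inhibition of at least 30%, or all replicates individually reaching that 30% level; inactive means mean below 30% and not every replicate reaching it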;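 further: 0% = neutral control wells and 100% = L-leucinethiol positive control wells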
Target sequence (Q9NZ08 whole entry, looked up): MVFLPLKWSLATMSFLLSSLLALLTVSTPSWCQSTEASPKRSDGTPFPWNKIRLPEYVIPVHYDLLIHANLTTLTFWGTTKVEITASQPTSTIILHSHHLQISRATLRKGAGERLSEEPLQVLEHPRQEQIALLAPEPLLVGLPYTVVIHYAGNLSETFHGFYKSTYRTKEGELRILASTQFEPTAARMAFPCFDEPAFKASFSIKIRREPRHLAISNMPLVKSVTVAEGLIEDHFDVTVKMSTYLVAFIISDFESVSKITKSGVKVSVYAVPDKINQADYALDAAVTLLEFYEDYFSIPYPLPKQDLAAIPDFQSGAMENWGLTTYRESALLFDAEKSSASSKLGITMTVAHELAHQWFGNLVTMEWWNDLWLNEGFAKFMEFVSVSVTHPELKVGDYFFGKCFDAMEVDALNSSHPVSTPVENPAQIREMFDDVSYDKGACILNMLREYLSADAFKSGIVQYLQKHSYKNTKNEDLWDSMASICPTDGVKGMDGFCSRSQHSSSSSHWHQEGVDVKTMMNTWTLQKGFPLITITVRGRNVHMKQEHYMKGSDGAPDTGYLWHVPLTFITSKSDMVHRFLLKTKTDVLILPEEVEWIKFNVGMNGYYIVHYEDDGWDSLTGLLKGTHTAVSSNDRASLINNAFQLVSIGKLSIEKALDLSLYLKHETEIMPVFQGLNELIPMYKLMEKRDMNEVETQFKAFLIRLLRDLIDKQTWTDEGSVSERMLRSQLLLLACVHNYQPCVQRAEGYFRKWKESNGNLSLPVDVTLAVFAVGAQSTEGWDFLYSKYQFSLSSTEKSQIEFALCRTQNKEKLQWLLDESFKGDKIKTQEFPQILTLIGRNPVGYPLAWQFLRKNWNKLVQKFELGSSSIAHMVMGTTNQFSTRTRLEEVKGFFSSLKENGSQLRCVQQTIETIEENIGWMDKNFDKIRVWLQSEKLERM
miR-122 sensor: miR-122 Renilla sensor signal increase in Huh7, primary screen, miR-122 inhibitor project, cell-based, single point, plate reader; Huh7 miR-122 Renilla luciferase sensor, 48 h; neutral wells = 0, positive control = 100; activation (reporter increase), % at 12.5 µM; 340,000 compounds, 0.3% hits; AID 602342, 2012;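 active means mean replicate activation score at least 90 and every replicate individually at or above 90; inconclusive means only one of the two criteria met; inactive means neither criterion met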;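 further: higher luciferase means less miR-122 activity so hits act as miR-122 inhibitors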
S100A4 inh HTS: inhibitors of S100A4-myosin IIA peptide binding, primary screen, biochemical, fluorescence polarization, TAMRA-MyoIIA peptide; Protein S100-A4 (Homo sapiens), P26447; inhibition, % at 10.7 µM; 360,000 compounds, 0.14% hits; AID 652163, 2013;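 active means mean inhibition of at least 70% across replicates, with every replicate also reaching that level; inconclusive means mean inhibition reaches 70% but some replicates fall short; inactive means mean inhibition below 70%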
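Test system: S100A4 monomer protein; Medium: HEPES pH 7.2 with CaCl2, KCl, NaCl, DTT, Triton; Probe or stimulus: TAMRA-labelled myosin IIA heavy-chain peptide probe, 5 nM; Doses: one dose per compound; Times: polarization read 5 min after assay mix addition, stable 5–60 min; Benchmarks: neutral control DMSO, positive control TFP.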
AF4-AF9 inh: inhibitors of AF4 peptide binding to AF9, primary screen, biochemical, AlphaScreen, biotin-AF4 peptide, FLAG-AF9, single point | inhibition, % at 10 µM | AID 651704, 2012 | 350,000 compounds, 0.47% hits;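 active means every replicate reaching a set inhibition limit, whatever the replicate mean, cut at about 25% in these data; inconclusive means mean inhibition reaches that limit but some replicates miss it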;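 further: 0% = plate neutral control median and 100% = total signal loss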
* = called active by the depositor; i = inactive; u = inconclusive; x = no result given; [ ] = another dose, or the depositor's remark.

SMILES | Rtt109 Vps75 | ERAP1 inh | miR-122 sensor | S100A4 inh HTS | AF4-AF9 inh
Cc1ccc(NC(=S)N(CCCN2CCCC2)Cc2cccn2Cc2ccc(Cl)cc2)cc1C | 62* | -1 | -19 | -5 | 16
COc1cccc(C(=O)Nc2cc([N+](=O)[O-])ccc2N2CCN(C)CC2)c1 | 4 | -2 | 292* | 1 | 1
COc1coc(C(O)CN)cc1=O (stereo unspecified) | x | 4 | x | -2 | -1
COc1ccc(OC)c(Nc2c3ccccc3nc3ccccc23)c1 | -5 | -4 | 18 | 5 | 40*
O=C(CSc1ncc(-c2ccc(F)cc2)n1Cc1ccco1)Nc1ccc2c(c1)OCO2 | 5 | x | 37 | x | x
CCCn1c(=O)c2ccccc2n2c(SCCNCCO)nnc12 | 1 | 4 | 28 | -1 | 27*
CN1CCN(C(=O)C[C@@H]2C[C@H]3c4cc(NC(=O)Nc5ccc(F)cc5)ccc4O[C@H]3[C@@H](CO)O2)CC1 | x | -1 | 1[16.7 µM] | -10 | 2
Nc1ccc(N2CCN(CCCCN3C(=O)C4CCCN4C3=O)CC2)cc1 (stereo unspecified) | 39 | -3 | x | 8 | 49*
COC(=O)c1cc(=O)n(-c2ccccc2)c(=Nc2ccccc2)s1 | 5 | 7 | x | -10 | 28*
N#Cc1cccc(CN2C=NS(=O)(=O)c3ccccc32)c1 | 0 | -10 | 1 | 1 | 2
C[C@@H]1CCCCO[C@H](CN(C)S(=O)(=O)c2ccc(Cl)cc2)[C@@H](C)CN([C@@H](C)CO)C(=O)c2cc(NS(=O)(=O)c3ccc(F)cc3)ccc2O1 | x | 4 | 50[16.7 µM] | 120* | u
O=P(OC1CCCCC1)(OC1CCCCC1)C(O)c1ccccc1 (stereo unspecified) | -1 | x | 147* | x | x
C[C@H]1CN([C@@H](C)CO)C(=O)Cc2cc(NC(=O)Nc3cccc4ccccc34)ccc2O[C@H]1CN(C)C(=O)NC1CCCCC1 | x | 4 | 16[16.7 µM] | 3 | 0
COCCNC(=O)C(=O)c1c(-c2ccccc2)[nH]c2ccccc12 | -4 | -3 | -3 | -4 | -4
C[C@@H]1CN([C@H](C)CO)C(=O)c2cc(NC(=O)Nc3ccc(F)cc3)ccc2O[C@H]1CN(C)Cc1ccc(C(=O)O)cc1 | x | -21 | 32[16.7 µM] | -3 | -2
Cc1ccccc1S(=O)(=O)N1C[C@@H](O)COC[C@@H]2O[C@@H](CC(=O)NCc3ccccc3Cl)CC[C@H]21 | x | 3 | 11[16.7 µM] | 3 | 7
C[C@@H]1CN([C@H](C)CO)C(=O)Cc2cc(NS(=O)(=O)c3cn(C)cn3)ccc2O[C@H]1CN(C)Cc1ccc(Cl)c(Cl)c1 | x | 8 | -3[16.7 µM] | 3 | -16
Cc1noc(C)c1S(=O)(=O)Nc1ccc2c(c1)CC(=O)N([C@@H](C)CO)C[C@H](C)[C@H](CN(C)Cc1ccc3c(c1)OCO3)O2 | x | -1 | -5[16.7 µM] | 3 | -21
CN1OC[C@@H]2CN(Cc3ccccc3)[C@H](c3ccc(N4CCCCC4)cc3)C[C@@H]21 | x | x | 0 | -15 | 28*
COC(=O)c1[nH]nc2c1C(=O)N(Cc1ccccc1)C2=O | 0 | x | -2 | x | x
O=C(Nc1cccc(N2C(=O)C=CC2=O)c1)c1cccs1 | 1 | 33* | x | -6 | 9
Cc1ccc(/C=C2/SC(=Nc3ccc(F)cc3)NC2=O)s1 | -20 | 82* | -1 | 9 | -1
CC(=O)Nc1ccc(C=NNc2nnc(NN=Cc3ccc(NC(C)=O)cc3)c3ccccc23)cc1 | 6 | 3 | x | 72* | 0
COc1ccc2c(C)cc(N3CCCCCC3)nc2c1 | -8 | -1 | 2 | -2 | -8
COc1ccc2c3c(n(C)c2c1)[C@H](CO)N(C(=O)C1CC1)CC31CCN(Cc2cccc(F)c2)CC1 | x | 1 | x | 2 | 26*
SMILES | Rtt109 Vps75 | ERAP1 inh | miR-122 sensor | S100A4 inh HTS | AF4-AF9 inh
COCc1cn(CC[C@H]2CC[C@H](NC(=O)Nc3ccc(C(F)(F)F)cc3)[C@@H](CO)O2)nn1 | x | 1 | x | -2 | 1
COc1ccc(/C=C/C(=O)Nc2ccccc2C(=O)NCC(c2ccc(OC)cc2)N(C)C)cc1 (stereo unspecified) | 0 | -2 | -12 | 4 | 26*
Cc1ccccc1/C=N/Nc1nc2ccccc2[nH]1 | x | -4 | x | 10 | 5
CCCCn1c(N)c(N(CCOC)C(=O)c2cnc(C)cn2)c(=O)[nH]c1=O | -9 | 49* | x | -2 | -1
O=C(C[C@@H]1CC[C@H]2[C@@H](COC[C@@H](O)CN2C(=O)c2ccncc2)O1)NCc1ccc(-c2ccccc2)cc1 | x | -4 | 43[16.7 µM] | u | 4
CN1C(=O)c2cc(NC(=O)c3ccccc3)ccc2OC[C@@H]2O[C@@H](CC(=O)O)CC[C@H]21 | x | 2 | 3[16.7 µM] | 4 | -1
C[C@@H]1CN([C@H](C)CO)C(=O)c2cc(C#Cc3ccccn3)cnc2O[C@@H]1CN(C)Cc1ccncc1 | x | 15 | -7[16.7 µM] | -32 | -7
Cc1ccc(Cl)cc1NC(=S)N(CCCN1CCOCC1)Cc1ccccn1 | 9 | x | 160* | x | x
COc1ccc(-c2cc(C)no2)cc1S(=O)(=O)NCCc1ccco1 | 10 | -6 | 65 | -5 | 26*
CC(C)NC(=O)N(C)C[C@H]1Oc2c(NC(=O)C3CCCCC3)cccc2C(=O)N([C@@H](C)CO)C[C@@H]1C | x | -1 | 13[16.7 µM] | -1 | -3
C[C@@H]1CN([C@H](C)CO)C(=O)c2cccc(NC(=O)Nc3ccc(F)cc3)c2O[C@H]1CN(C)Cc1ccc(C(F)(F)F)cc1 | x | -1 | 165*[16.7 µM] | -6 | 4
O=c1c2cc(F)ccc2sn1-c1ccccc1 | 132* | 24 | -2 | -2 | -20
C[C@@H]1CN([C@H](C)CO)C(=O)c2cc(N(C)C)ccc2O[C@@H](C)CCCCO[C@@H]1CN(C)Cc1ccc(C(=O)O)cc1 | x | 11 | -2[16.7 µM] | 52 | 1
COc1ccccc1NC1=C(NC(C)=O)C(=O)c2ccccc2C1=O | x | 8 | x | 6 | 9
NC(=O)C1CCN(C2=C(NS(=O)(=O)c3ccccc3)C(=O)c3ccccc3C2=O)CC1 | 7 | 1 | -5 | -1 | 13
C[C@@H]1CN([C@@H](C)CO)C(=O)c2cccc(NC(=O)C3CCCCC3)c2O[C@@H]1CN(C)Cc1ccc(C(=O)Nc2ccccc2N)cc1 | x | 1 | 185*[16.7 µM] | 6 | 2
CCN1C(=O)C2(SC(NC(C)=O)=NN2C(C)=O)c2cc(C)cc(C)c21 (stereo unspecified) | -3 | 0 | -6 | -2 | 50*
O=S(=O)(NC[C@H]1CC[C@@H]2[C@@H](CN2Cc2cccc(-c3ccccn3)c2)O1)c1ccccc1 | x | 1 | x | 12 | -1
N#Cc1cccc(CN2CCC(=O)N([C@H](CO)Cc3ccccc3)CC2)c1 | -2 | -1 | -1 | 2 | 44*
O=C(C[C@@H]1CC[C@@H](NC(=O)NC2CCCC2)[C@H](CO)O1)NCc1ccc(F)cc1 | x | 1 | 14[16.7 µM] | 120* | -4
C[n+]1cccc(/C=N/NC(=O)CC23CC4CC(CC(C4)C2)C3)c1 | x | 96* | x | 52 | -1
CC(C)(CNC(=S)NCCc1ccccc1)CNC(=S)NCCc1ccccc1 | 12 | 1 | 280* | -1 | 0

Compound activity deposited in PubChem by Broad Institute.
